Shown are actives, neighbours in structure and some others; about 6.8% of the full set was active somewhere.
HSF1 inh: HSF1 inhibition | NIH3T3-HGL HSE-luciferase, MG132-induced, luminescence 8 h; stronger effect = lower value | activity change, negative = inhibition, % at 7.5 µM (by protocol) | 300,000 compounds, 0.77% hits | AID 2098;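 active means more than half of replicate wells show activity change below -50%, luminescence cut by over half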;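 further: luciferase reports HSF-1 transcriptional activity via heat shock element; 0% = median of DMSO wells and -100% = zero luminescence signal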
ALR H2O2 inh: human ALR oxidase inhibition via reduced H2O2; inhibition, % (concentration not given with the values); purified ALR, DTT oxidation, H2O2 HRP-luminol luminescence; 290,000 compounds, 3.8% hits; P55789;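 active means mean replicate inhibition above about 79%, with every replicate also reaching it, limit read from the data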
AI-2 QS modul: modulators of Vibrio harveyi AI-2 quorum sensing system; Vibrio harveyi JMH597 AI-2 luminescence/OD600 ratio, 9 h; stronger effect = lower value; strain lacks LuxN and CqsS sensors; 0 = neutral-control median; activity change, % at 7.5 µM; AID 2094; 300,000 compounds, 0.4% hits; in the data active means activity change below about -75%, passing the limit was not always enough;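 further: luminescence divided by OD600 gain over 9 h not by final OD600 alone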
HCV core dimer: blocks dimerization of HCV core protein; 300,000 compounds, 0.33% hits; AID 1899; inhibition, % at 5 µM; TR-FRET GST/Flag-core106 dimerization, 1536-well;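 active means inhibition above the mean of all tested compounds plus 3 SD, set per screening campaign, cut at about 45% in these data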
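test system = GST/Flag-tagged HCV core106 proteins | probe or stimulus = Eu donor and XL665 acceptor anti-tag antibodies | times = compound-protein-antibody incubation 4 h at 22.5 °C | signal = TR-FRET, excitation 340 nm, emission 617 and 671 nm | measure = percent inhibition of core106 dimerization signal | controls = wells lacking GST-core106 and wells with excess unlabelled core106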
HSF1 activator: increases HSF-1 driven luciferase reporter signal | activation, % at 9 µM | 300,000 compounds, 1.7% hits | AID 504408 | NIH3T3-HGL HSF-1 luciferase reporter, MG132, 8 h; 100% = twice DMSO control signal;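 active means mean replicate activation of at least 50% with a set share of replicates each reaching 50%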;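 further: 0% = median of the neutral control wells and 100% = twice that signal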
PHOSPHO1 inh: blocks human PHOSPHO1 phosphatase activity | AID 1565 | inhibition, % at 13.3 µM | recombinant PHOSPHO1, absorbance phosphatase assay | 290,000 compounds, 1.1% hits; in the data active means inhibition above about 60%
Target sequence (Q8TCT1 whole entry, looked up): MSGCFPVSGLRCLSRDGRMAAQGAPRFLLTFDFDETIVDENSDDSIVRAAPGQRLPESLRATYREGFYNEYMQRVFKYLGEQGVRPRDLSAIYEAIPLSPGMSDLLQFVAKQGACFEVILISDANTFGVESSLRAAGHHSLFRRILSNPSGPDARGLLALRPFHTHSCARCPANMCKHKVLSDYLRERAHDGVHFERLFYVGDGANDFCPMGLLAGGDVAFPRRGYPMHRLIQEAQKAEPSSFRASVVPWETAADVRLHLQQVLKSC
* = called active by the depositor; / = no result given.

SMILES	HSF1 inh	ALR H2O2 inh	AI-2 QS modul	HCV core dimer	HSF1 activator	PHOSPHO1 inh
Cc1ccc(-n2c(SCC(=O)Nc3cc(C)on3)nc3c(c2=O)SC(C)C3)cc1 (stereo unspecified)	-4	91*	19	-2	-7	-4
CCCN1C(=O)S/C(=C\c2ccc(N3CCOCC3)cc2C)C1=O	/	/	/	/	/	16
COc1cccc(NC(=O)CSc2nccn2-c2cccc(OC)c2)c1	7	98*	1	-2	-2	43
CCN(c1ccccc1)S(=O)(=O)c1ccc(Cl)c(NC(=O)CSc2nnc(C)s2)c1	-66*	-11	15	0	-73	17
Cc1[nH]c2ccccc2c1C(=O)CSC(=S)N1CCOCC1	13	-25	2	-1	5	37
COC(=O)C(N)Cc1ccc(O)c(O)c1 (stereo unspecified)	-10	99*	3	-5	-7	36
Cc1c(CCOC(=O)c2cc([N+](=O)[O-])cc([N+](=O)[O-])c2)sc[n+]1CCCCS(=O)(=O)[O-]	-6	-30	0	1	-14	48
Cc1ccc(CNC(=O)C2CC(c3ccccc3F)=NO2)cc1 (stereo unspecified)	-5	-1	13	-3	-19	35
O=C(C1=C(c2ccccc2)C(=O)c2ccccc2C1=O)c1ccccc1	55	/	19	/	82*	-7
CC(C)c1ccc(NC(=O)C2=NNC(=O)CC2)cc1	2	-7	27	1	0	-3
Cc1ccccc1OCCC(=O)OCC(=O)NC1CCS(=O)(=O)C1 (stereo unspecified)	-2	0	12	4	-5	/
CCC/C=N/NC(=O)c1ccc(F)cc1	12	-6	2	8	1	-4
C=C(C)C1CC=C(C)/C(=N/NC(=O)c2cccs2)C1 (stereo unspecified)	37	-15	15	9	80*	3
Cc1cccc(-n2cnc3c(sc4nc(N5CCOCC5)c5c(c43)CCCC5)c2=O)c1	-5	-13	47	25	-1	-21
CCOc1cccc(=O)c2c(C)n(Cc3ccccc3)c(C)c12	7	2	22	50*	14	37
S=c1nc(-c2sccc2OCc2ccc(Cl)cc2Cl)[nH][nH]1	14	97*	33	10	11	-74
CC(C)=CC(=O)O[C@@H]1Cc2cc3ccc(=O)oc3cc2OC1(C)C	/	2	/	/	/	/
COc1ccc(/C=C2\CCCc3c2nc2ccccc2c3C(=O)O)cc1OC	-3	-22	-5	3	-7	2
Cn1c(SCC(=O)N2c3ccccc3CCc3ccccc32)nnc1-c1ccc(O)cc1	-4	0	7	5	6	-29
COc1ccccc1NC(=O)N(Cc1ccco1)Cc1cc2cc(C)cc(C)c2[nH]c1=O	9	-11	29	8	15	22
C=CCn1c(SCC(N)=O)nnc1-c1cc(Br)ccc1O	1	97*	4	-4	-2	11
Cc1nc(-c2ccc(F)cc2)c(CC(=O)Nc2ccc(C)c(S(=O)(=O)N3CCOCC3)c2)s1	2	-5	-7	8	-7	48
CC(OC(=O)Cn1[nH]c(=O)c2ccccc2c1=O)C(=O)Nc1ccc(F)cc1Cl (stereo unspecified)	4	-5	13	-4	12	/
CCNC(=S)N(Cc1ccco1)Cc1cc2cc3c(cc2[nH]c1=O)OCCO3	33	1	11	7	62*	-22
CCCCn1c(N)c(N(CCC(C)C)C(=O)CCN2C(=O)C3CC=CCC3C2=O)c(=O)[nH]c1=O (stereo unspecified)	-1	-6	/	3	-2	/
O=C(CSC1=NCCS1)Nc1cccc2ccccc12	17	98*	2	2	18	8
COc1ccc(NCC(O)Cn2cnc3c2c(=O)n(C)c(=O)n3C)cc1 (stereo unspecified)	-5	98*	20	-7	0	6
COc1ccc(-c2c3c(=O)n(C)c(=O)n(C)c3cn2-c2ccc(O)cc2)cc1	-8	89*	32	2	-15	-3
COc1ccccc1C(=O)Nc1ccnn1C1CCN(Cc2ccn[nH]2)CC1	-3	-3	16	0	8	38
